# Reference: ChEMBL document CHEMBL4406880, “Design, synthesis, and bioactivity of dihydropyrimidine derivatives as kinesin spindle protein inhibitors” (Bioorg Med Chem, 2019)
# How the values were obtained:
# Assay type in all cases: functional
# HT-29 = experiment: Growth inhibition of human HT-29 cells incubated for 48 hrs by sulforhodamine B assay; conditions: HT-29, 48 h
# Method in brief: (§1)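 NCI-60 five-dose SRB assay in RPMI 1640 with 5% FBS, 37 °C, 5% CO2. Compound given at five tenfold dilutions, 0.01–100 µM, for 48 h. Adherent cells fixed with TCA, suspension cells with 16% final TCA. Bound SRB read at 515 nm and growth calculated against time-zero and untreated controls. GI50 taken from dose–response curves as the concentration giving a 50% decrease in net cell growth.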
# OVCAR-3 = experiment: Growth inhibition of human OVCAR3 cells assessed as cell viability at 0.001 uM incubated for 48 hrs by sulforhodamine B assay relative to control; conditions: OVCAR-3, 48 h, read-out: Activity
# HOP-62 = experiment: Growth inhibition of human HOP62 cells incubated for 48 hrs by sulforhodamine B assay; conditions: HOP-62, 48 h; method in brief: as §1
# SW-620 = experiment: Growth inhibition of human SW620 cells assessed as cell viability at 0.001 uM incubated for 48 hrs by sulforhodamine B assay relative to control; conditions: SW-620, 48 h, read-out: Activity
# MDA-MB-231 = experiment: Growth inhibition of human MDA-MB-231 cells assessed as cell viability at 0.001 uM incubated for 48 hrs by sulforhodamine B assay relative to control; conditions: MDA-MB-231, 48 h, read-out: Activity
# TK-10 = experiment: Growth inhibition of human TK10 cells assessed as cell viability at 1 uM incubated for 48 hrs by sulforhodamine B assay; conditions: TK-10, 48 h, read-out: Activity
# OVCAR-8 [1] = experiment: Growth inhibition of human OVCAR8 cells assessed as cell viability at 100 uM incubated for 48 hrs by sulforhodamine B assay; conditions: OVCAR-8, 48 h, read-out: Activity
# NCI-H23 = experiment: Growth inhibition of human NCI-H23 cells assessed as cell viability at 100 uM incubated for 48 hrs by sulforhodamine B assay; conditions: NCI-H23, 48 h, read-out: Activity
# OVCAR-8 [2] = experiment: Growth inhibition of human OVCAR8 cells assessed as cell viability at 0.001 uM incubated for 48 hrs by sulforhodamine B assay relative to control; conditions: OVCAR-8, 48 h, read-out: Activity
# K562 = experiment: Growth inhibition of human K562 cells assessed as cell viability at 0.001 uM incubated for 48 hrs by sulforhodamine B assay relative to control; conditions: K562, 48 h, read-out: Activity
# T47D = experiment: Growth inhibition of human T47D cells assessed as cell viability at 1 uM incubated for 48 hrs by sulforhodamine B assay; conditions: read-out: Activity
# UO-31 = experiment: Growth inhibition of human UO31 cells assessed as cell viability at 1 uM incubated for 48 hrs by sulforhodamine B assay; conditions: UO-31, 48 h, read-out: Activity
# OVCAR-4 = experiment: Growth inhibition of human OVCAR4 cells assessed as cell viability at 100 uM incubated for 48 hrs by sulforhodamine B assay; conditions: OVCAR-4, 48 h, read-out: Activity
# UACC-257 = experiment: Growth inhibition of human UACC257 cells assessed as cell viability at 0.1 uM incubated for 48 hrs by sulforhodamine B assay; conditions: UACC-257, 48 h, read-out: Activity
# OVCAR-5 = experiment: Growth inhibition of human OVCAR5 cells incubated for 48 hrs by sulforhodamine B assay; conditions: OVCAR-5, 48 h
# Method in brief: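 NCI-60 five-dose SRB assay. Cells were exposed for 48 h to tenfold dilutions of 0.01, 0.1, 1, 10 and 100 µM, in RPMI 1640 with 5% FBS. Plates fixed with TCA at the time of drug addition served as the time-zero reference. GI50 is the concentration giving a 50% reduction in net growth. TGI is total growth inhibition. LC50 is a net 50% loss of the initial cells.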
# SNB-19 = experiment: Growth inhibition of human SNB19 cells assessed as cell viability at 1 uM incubated for 48 hrs by sulforhodamine B assay; conditions: SNB-19, 48 h, read-out: Activity
# BT-549 [3] = experiment: Growth inhibition of human BT549 cells incubated for 48 hrs by sulforhodamine B assay; conditions: BT-549, 48 h
# Method in brief: (§2)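 NCI-60 five-dose mode: five tenfold dilutions (0.01, 0.1, 1, 10, 100 µM) are applied for 48 h to cells in RPMI 1640 with 5% FBS at 37 °C. Endpoint is TCA fixation with sulforhodamine B read at 515 nm. % growth comes from the 0 h and control absorbances. GI50 is the concentration giving a 50% reduction in net cell growth.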
# LOX IMVI = experiment: Growth inhibition of human LOXIMVI cells assessed as cell viability at 100 uM incubated for 48 hrs by sulforhodamine B assay; conditions: read-out: Activity
# BT-549 [4] = experiment: Growth inhibition of human BT549 cells assessed as cell viability at 0.001 uM incubated for 48 hrs by sulforhodamine B assay relative to control; conditions: BT-549, 48 h, read-out: Activity
# DU-145 = experiment: Growth inhibition of human DU145 cells assessed as cell viability at 0.001 uM incubated for 48 hrs by sulforhodamine B assay relative to control; conditions: DU-145, 48 h, read-out: Activity
# HCC 2998 [5] = experiment: Growth inhibition of human HCC2998 cells assessed as cell viability at 100 uM incubated for 48 hrs by sulforhodamine B assay; conditions: HCC 2998, 48 h, read-out: Activity
# HCC 2998 [6] = experiment: Growth inhibition of human HCC2998 cells incubated for 48 hrs by sulforhodamine B assay; conditions: HCC 2998, 48 h; method in brief: as §2
# IGROV-1 = experiment: Growth inhibition of human IGROV1 cells assessed as cell viability at 0.001 uM incubated for 48 hrs by sulforhodamine B assay relative to control; conditions: IGROV-1, 48 h, read-out: Activity
# SK-MEL-5 = experiment: Growth inhibition of human SK-MEL-5 cells assessed as cell viability at 100 uM incubated for 48 hrs by sulforhodamine B assay; conditions: SK-MEL-5, 48 h, read-out: Activity
# A498 = experiment: Growth inhibition of human A498 cells assessed as cell viability at 1 uM incubated for 48 hrs by sulforhodamine B assay; conditions: A498, 48 h, read-out: Activity; method in brief: as §2
# [7] = read-out: LC50 (the source's name)
# [8] = read-out: pLC50 (the source's name) (converted)
smiles,measurement,setting,value
CC1=C(C(=O)OCc2ccccc2)C(c2ccc3c(c2)OCO3)n2c(nc3ccccc32)N1 (racemic),GI50,HT-29; read-out: GI50,0.34 µM
same,LC50 (50% net cell kill),HT-29; read-out: LC50,> 100 µM
same,TGI,HT-29; read-out: TGI,> 100 µM
same,GI50,HT-29; read-out: pGI50 (converted),0.347 µM
same,LC50 (50% net cell kill),HT-29; read-out: pLC50 (converted),> 100 µM
same,TGI,HT-29; read-out: pTGI,> 100 µM
same,viability at 0.001 µM,OVCAR-3,95%
same,GI50,HOP-62; read-out: GI50,0.78 µM
same,CC50,HOP-62; [7],> 100 µM
same,TGI,HOP-62; read-out: TGI,> 100 µM
same,GI50,HOP-62; read-out: pGI50 (converted),0.776 µM
same,CC50,HOP-62; [8],> 100 µM
same,TGI,HOP-62; read-out: pTGI,> 100 µM
same,viability at 0.001 µM,SW-620,98%
same,viability at 0.001 µM,MDA-MB-231,97%
same,viability at 1 µM,TK-10,71%
same,viability at 100 µM,OVCAR-8 [1],14%
same,viability at 100 µM,NCI-H23,44%
same,viability at 0.001 µM,OVCAR-8 [2],95%
same,viability at 0.001 µM,K562,93%
same,viability at 1 µM,T47D,30%
same,viability at 1 µM,UO-31,38%
same,viability at 100 µM,OVCAR-4,19%
same,viability at 0.1 µM,UACC-257,91%
same,GI50,OVCAR-5; read-out: GI50,> 100 µM
same,CC50,OVCAR-5; [7],> 100 µM
same,TGI,OVCAR-5; read-out: TGI,> 100 µM
same,GI50,OVCAR-5; read-out: pGI50 (converted),> 100 µM
same,CC50,OVCAR-5; [8],> 100 µM
same,TGI,OVCAR-5; read-out: pTGI,> 100 µM
same,viability at 1 µM,SNB-19,35%
same,GI50,BT-549 [3]; read-out: GI50,0.92 µM
same,CC50,BT-549 [3]; [7],> 100 µM
same,TGI,BT-549 [3]; read-out: TGI,> 100 µM
same,GI50,BT-549 [3]; read-out: pGI50 (converted),0.912 µM
same,CC50,BT-549 [3]; [8],> 100 µM
same,TGI,BT-549 [3]; read-out: pTGI,> 100 µM
same,viability at 100 µM,LOX IMVI,32%
same,viability at 0.001 µM,BT-549 [4],95%
same,viability at 0.001 µM,DU-145,102%
same,viability at 100 µM,HCC 2998 [5],46%
same,GI50,HCC 2998 [6]; read-out: GI50,11 µM
same,LC50,HCC 2998 [6]; read-out: LC50,> 100 µM
same,TGI,HCC 2998 [6]; read-out: TGI,> 100 µM
same,GI50,HCC 2998 [6]; read-out: pGI50 (converted),11 µM
same,LC50,HCC 2998 [6]; read-out: pLC50 (converted),> 100 µM
same,TGI,HCC 2998 [6]; read-out: pTGI,> 100 µM
same,viability at 0.001 µM,IGROV-1,92%
same,viability at 100 µM,SK-MEL-5,35%
same,viability at 1 µM,A498,15%
